The species entered for experiment [1] is Rattus norvegicus. Nature of the experiment: Compound was tested in vitro for antidiuretic activity in rat. The format is functional, Urine. The note with it: in the assay text read “in vivo” for “in vitro”. The gist of the method: (§1)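 Anesthetized male Sprague-Dawley rats. Where activity was measurable, Schild four-point design with at least ten determinations on three animals.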

The next experiment is filed under the species Gallus gallus. The experiment in a line: Compound was tested in vitro for avain vasopressor activity. The format is functional. The note with it: in the assay text read “vasodepressor” for “vasopressor”. The essentials: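 Vasodepressor assay in conscious White Leghorn roosters (Coon method, modified). Where activity was measurable, Schild four-point design with at least ten determinations on three animals.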

For experiment [2], the species on record is Rattus norvegicus. The experiment in a line: Compound was tested in vitro for pressor activity on rat. The format is functional. The note with it: in the assay text read “in vivo” for “in vitro”. The gist of the method:
as §1

For experiment [3], the species on record is Rattus norvegicus. The experiment in a line: Compound was tested in vitro for uterotonic activity in rat. The format is functional. The gist of the method: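 Isolated uterine horns from virgin rats in natural estrus (Holton method as modified by Munsick), Mg2+-free van Dyke-Hastings solution as bath. Where activity was measurable, Schild four-point design with at least ten determinations on three animals.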

The species entered for experiment [4] is Rattus norvegicus. Nature of the experiment: Compound was tested for percent maximum uterotonic response. The format is functional. The essentials: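 Isolated uterine horns from virgin rats in natural estrus, bathed in Mg2+-free van Dyke-Hastings solution. Dose-response by individual injection, doses raised geometrically in 0.5 log10 steps until a maximal response was reached.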

In the case of `CC[C@H](C)[C@@H]1NC(=O)[C@H](Cc2ccc(O)cc2)NC(=O)[C@@H](N)CSSC[C@@H](C(=O)N2CCC[C@H]2C(=O)N[C@@H](CC(C)C)C(=O)NCC(N)=O)NC(=O)[C@H](CC(N)=O)NC(=O)[C@H](CCC(N)=O)NC1=O` [OXYTOCIN], the Activity in the experiment filed under Rattus norvegicus [1] is on record as 3.1 mg; in the experiment filed under Gallus gallus, 507 mg; in the experiment filed under Rattus norvegicus [2] it was 2.7 mg; in the experiment filed under Rattus norvegicus [3], 546 mg. Also, the Max uterotonic response in the experiment filed under Rattus norvegicus [4] is reported as 100%.

The values are drawn from ChEMBL document CHEMBL1121394, “Oxytocin and lysine-vasopressin with N5,N5-dialkylglutamine in the 4 position: effect of introducing sterically hindered groups into the hydrophilic cluster of neurohypophyseal hormones” (1980).
